Test results: ChEMBL document CHEMBL1212799 (2010)
Converted amounts (≈) assume the structure as drawn.

How the values were obtained:
Klebsiella pneumoniae [1] = assay: Antibacterial activity against Klebsiella pneumoniae isolate 377 in vitro pharmacodynamic model; type: functional
Procedure, shortened: (§1)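 Simulated peak 38.4 µg/ml, trough 3.04 µg/ml. CAMHB at 37°C, 10^6 CFU/ml from overnight culture, drug started at 0.5 h. Two treated models plus one growth control. Change in log10 CFU/ml over 24 h on blood agar. Detection limit 10^1 CFU/ml.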

Klebsiella pneumoniae [2] = assay: Antibacterial activity against Klebsiella pneumoniae isolate 328A in vitro pharmacodynamic model; type: functional
Procedure, shortened: (§2)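 Inoculum 10^6 CFU/ml; dosing began 0.5 h after inoculation. Two treated models plus one untreated control per isolate; blood-agar counts; change in log10 CFU/ml over 24 h (detection limit 10^1); drug levels checked by HPLC.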

Klebsiella pneumoniae [3] = assay: Antibacterial activity against Klebsiella pneumoniae isolate 354 in vitro pharmacodynamic model; type: functional; procedure, shortened: as §2
Klebsiella pneumoniae [4] = assay: Antibacterial activity against Klebsiella pneumoniae isolate 368 in vitro pharmacodynamic model; type: functional; procedure, shortened: as §1
Klebsiella pneumoniae [5] = assay: fT>MIC in Klebsiella pneumoniae isolate 377 at 2 gram for every 8 hrs administered as 3 hrs infusion over 24 hrs in in vitro pharmcodynamic model; type: functional
Klebsiella pneumoniae [6] = assay: fT>MIC in Klebsiella pneumoniae isolate 354 at 2 gram for every 8 hrs administered as 3 hrs infusion over 24 hrs in in vitro pharmcodynamic model; type: functional
Procedure, shortened: (§3)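 Samples assayed by HPLC (linear 0.25–40 µg/ml). Time free drug stayed above the modal triplicate broth-microdilution MIC (CLSI) calculated for each 8-h interval.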

Klebsiella pneumoniae [7] = assay: fT>MIC in Klebsiella pneumoniae isolate 353 at 2 gram for every 8 hrs administered as 3 hrs infusion over 24 hrs in in vitro pharmcodynamic model; type: functional, isoalte 353; procedure, shortened: as §3
Klebsiella pneumoniae [8] = assay: fT>MIC in Klebsiella pneumoniae isolate 334 at 2 gram for every 8 hrs administered as 3 hrs infusion over 24 hrs in in vitro pharmcodynamic model; type: functional; procedure, shortened: as §3
Klebsiella pneumoniae [9] = assay: fT>MIC in Klebsiella pneumoniae isolate 375 at 2 gram for every 8 hrs administered as 3 hrs infusion over 24 hrs in in vitro pharmcodynamic model; type: functional
Pseudomonas aeruginosa [10] = assay: fT>MIC in Pseudomonas aeruginosa isolate 1030 at 2 gram for every 8 hrs administered as 3 hrs infusion over 24 hrs in in vitro pharmcodynamic model; type: functional
Pseudomonas aeruginosa [11] = assay: fT>MIC in Pseudomonas aeruginosa isolate 988 at 2 gram for every 8 hrs administered as 3 hrs infusion over 24 hrs in in vitro pharmcodynamic model; type: functional
Klebsiella pneumoniae [12] = assay: fT>MIC in Klebsiella pneumoniae isolate 328A at 2 gram for every 8 hrs administered as 3 hrs infusion measured over 0-8 hrs in in vitro pharmcodynamic model; type: functional; procedure, shortened: as §3
Klebsiella pneumoniae [13] = assay: fT>MIC in Klebsiella pneumoniae isolate 375 at 2 gram for every 8 hrs administered as 3 hrs infusion measured over 0-8 hrs in in vitro pharmcodynamic model; type: functional
Klebsiella pneumoniae [14] = assay: fT>MIC in Klebsiella pneumoniae isolate 361 at 2 gram for every 8 hrs administered as 3 hrs infusion measured over 0-8 hrs in in vitro pharmcodynamic model; type: functional; procedure, shortened: as §3
Pseudomonas aeruginosa [15] = assay: fT>MIC in Pseudomonas aeruginosa isolate 1030 at 2 gram for every 8 hrs administered as 3 hrs infusion measured over 0-8 hrs in in vitro pharmcodynamic model; type: functional
Pseudomonas aeruginosa [16] = assay: fT>MIC in Pseudomonas aeruginosa isolate 1038 at 2 gram for every 8 hrs administered as 3 hrs infusion measured over 0-8 hrs in in vitro pharmcodynamic model; type: functional
Pseudomonas aeruginosa [17] = assay: fT>MIC in Pseudomonas aeruginosa isolate 896 at 2 gram for every 8 hrs administered as 3 hrs infusion measured over 0-8 hrs in in vitro pharmcodynamic model; type: functional
Klebsiella pneumoniae [18] = assay: fT>MIC in Klebsiella pneumoniae isolate 351 at 2 gram for every 8 hrs administered as 3 hrs infusion measured over 8-16 hrs in in vitro pharmcodynamic model; type: functional; procedure, shortened: as §3
Klebsiella pneumoniae [19] = assay: fT>MIC in Klebsiella pneumoniae isolate 357 at 2 gram for every 8 hrs administered as 3 hrs infusion measured over 8-16 hrs in in vitro pharmcodynamic model; type: functional; procedure, shortened: as §3
Klebsiella pneumoniae [20] = assay: fT>MIC in Klebsiella pneumoniae isolate 368 at 2 gram for every 8 hrs administered as 3 hrs infusion measured over 8-16 hrs in in vitro pharmcodynamic model; type: functional
Klebsiella pneumoniae [21] = assay: fT>MIC in Klebsiella pneumoniae isolate 375 at 2 gram for every 8 hrs administered as 3 hrs infusion measured over 8-16 hrs in in vitro pharmcodynamic model; type: functional
Klebsiella pneumoniae [22] = assay: fT>MIC in Klebsiella pneumoniae isolate 361 at 2 gram for every 8 hrs administered as 3 hrs infusion measured over 8-16 hrs in in vitro pharmcodynamic model; type: functional; procedure, shortened: as §3
Pseudomonas aeruginosa [23] = assay: fT>MIC in Pseudomonas aeruginosa isolate 988 at 2 gram for every 8 hrs administered as 3 hrs infusion measured over 8-16 hrs in in vitro pharmcodynamic model; type: functional
Klebsiella pneumoniae [24] = assay: fT>MIC in Klebsiella pneumoniae isolate 377 at 2 gram for every 8 hrs administered as 3 hrs infusion measured over 16-24 hrs in in vitro pharmcodynamic model; type: functional
Klebsiella pneumoniae [25] = assay: fT>MIC in Klebsiella pneumoniae isolate 353 at 2 gram for every 8 hrs administered as 3 hrs infusion measured over 16-24 hrs in in vitro pharmcodynamic model; type: functional, isoalte 353; procedure, shortened: as §3
Klebsiella pneumoniae [26] = assay: fT>MIC in Klebsiella pneumoniae isolate 360 at 2 gram for every 8 hrs administered as 3 hrs infusion measured over 16-24 hrs in in vitro pharmcodynamic model; type: functional; procedure, shortened: as §3
Klebsiella pneumoniae [27] = assay: fT>MIC in Klebsiella pneumoniae isolate 334 at 2 gram for every 8 hrs administered as 3 hrs infusion measured over 16-24 hrs in in vitro pharmcodynamic model; type: functional; procedure, shortened: as §3
Klebsiella pneumoniae [28] = assay: fT>MIC in Klebsiella pneumoniae isolate 368 at 2 gram for every 8 hrs administered as 3 hrs infusion measured over 16-24 hrs in in vitro pharmcodynamic model; type: functional
Klebsiella pneumoniae [29] = assay: fT>MIC in Klebsiella pneumoniae isolate 375 at 2 gram for every 8 hrs administered as 3 hrs infusion measured over 16-24 hrs in in vitro pharmcodynamic model; type: functional
Pseudomonas aeruginosa [30] = assay: fT>MIC in Pseudomonas aeruginosa isolate 1030 at 2 gram for every 8 hrs administered as 3 hrs infusion measured over 16-24 hrs in in vitro pharmcodynamic model; type: functional
Pseudomonas aeruginosa [31] = assay: fT>MIC in Pseudomonas aeruginosa isolate 988 at 2 gram for every 8 hrs administered as 3 hrs infusion measured over 16-24 hrs in in vitro pharmcodynamic model; type: functional
Klebsiella pneumoniae [32] = assay: Antibacterial activity against Klebsiella pneumoniae isolate 353 assessed as reduction of bacterial count at 16 ug/ml within 6 hrs in vitro pharmacodynamic model; type: functional, isoalte 353
Klebsiella pneumoniae [33] = assay: Antibacterial activity against Klebsiella pneumoniae isolate 328A assessed as reduction of bacterial count at 8 ug/ml within 6 hrs in vitro pharmacodynamic model; type: functional
Klebsiella pneumoniae [34] = assay: Antibacterial activity against Klebsiella pneumoniae isolate 334 assessed as reduction of bacterial count at 32 ug/ml within 6 hrs in vitro pharmacodynamic model; type: functional
Pseudomonas aeruginosa [35] = assay: Antibacterial activity against Pseudomonas aeruginosa isolate 1030 assessed as reduction of bacterial count at 8 ug/ml within 6 hrs in vitro pharmacodynamic model; type: functional
Pseudomonas aeruginosa [36] = assay: Antibacterial activity against Pseudomonas aeruginosa isolate 1177 assessed as reduction of bacterial count at 8 ug/ml within 6 hrs in vitro pharmacodynamic model; type: functional
Pseudomonas aeruginosa [37] = assay: Antibacterial activity against Pseudomonas aeruginosa isolate 896 assessed as reduction of bacterial count at 16 ug/ml within 6 hrs in vitro pharmacodynamic model; type: functional
Klebsiella pneumoniae [38] = assay: fT>MIC in Klebsiella pneumoniae isolate 360 at 2 gram for every 8 hrs administered as 3 hrs infusion measured over 0-8 hrs in in vitro pharmcodynamic model; type: functional; procedure, shortened: as §3

## C[C@@H](O)[C@H]1C(=O)N2C(C(=O)O)=C(S[C@@H]3CN[C@H](C(=O)N(C)C)C3)[C@H](C)[C@H]12 [MEROPENEM]
Klebsiella pneumoniae [1]
  MIC: 2 µg/mL (≈ 5.22 µM)
Klebsiella pneumoniae [2]
  MIC: 8 µg/mL (≈ 20.9 µM)
Klebsiella pneumoniae [3]
  MIC: 8 µg/mL (≈ 20.9 µM)
Klebsiella pneumoniae [4]
  MIC: 32 µg/mL (≈ 83.4 µM)
Klebsiella pneumoniae [5]
  fT>MIC: 100%
Klebsiella pneumoniae [6]
  fT>MIC: 69%
Klebsiella pneumoniae [7]
  fT>MIC: 47%
Klebsiella pneumoniae [8]
  fT>MIC: 16%
Klebsiella pneumoniae [9]
  fT>MIC: 16%
Pseudomonas aeruginosa [10]
  fT>MIC: 69%
Pseudomonas aeruginosa [11]
  fT>MIC: 47%
Klebsiella pneumoniae [12]
  fT>MIC: 69%
Klebsiella pneumoniae [13]
  fT>MIC: 0%
Klebsiella pneumoniae [14]
  fT>MIC: 0%
Pseudomonas aeruginosa [15]
  fT>MIC: 75%
Pseudomonas aeruginosa [16]
  fT>MIC: 94%
Pseudomonas aeruginosa [17]
  fT>MIC: 50%
Klebsiella pneumoniae [18]
  fT>MIC: 62%
Klebsiella pneumoniae [19]
  fT>MIC: 0%
Klebsiella pneumoniae [20]
  fT>MIC: 0%
Klebsiella pneumoniae [21]
  fT>MIC: 0%
Klebsiella pneumoniae [22]
  fT>MIC: 0%
Pseudomonas aeruginosa [23]
  fT>MIC: 50%
Klebsiella pneumoniae [24]
  fT>MIC: 100%
Klebsiella pneumoniae [25]
  fT>MIC: 0%
Klebsiella pneumoniae [26]
  fT>MIC: 0%
Klebsiella pneumoniae [27]
  fT>MIC: 0%
Klebsiella pneumoniae [28]
  fT>MIC: 0%
Klebsiella pneumoniae [29]
  fT>MIC: 0%
Pseudomonas aeruginosa [30]
  fT>MIC: 78%
Pseudomonas aeruginosa [31]
  fT>MIC: 38%
Klebsiella pneumoniae [32]
  log10cfu: >3
Klebsiella pneumoniae [33]
  log10cfu: >3
Klebsiella pneumoniae [34]
  log10cfu: >3
Pseudomonas aeruginosa [35]
  log10cfu: >=3
Pseudomonas aeruginosa [36]
  log10cfu: >=3
Pseudomonas aeruginosa [37]
  log10cfu: >=3
Klebsiella pneumoniae [38]
  fT>MIC: 0%
